≈ marks a conversion by molar mass, not a printed value. Calls of active or inactive are those of the source. The calls are words filed in the database; no cut-off is given here.
Tests used:
Assay type in all cases: functional
[1] = tested on: Staphylococcus aureus; assay: Antibacterial activity against Staphylococcus aureus NCTC 6571 at 4 mg/ml by hole plate method; conditions: for zone of inhibition at 4000 µg/mL: read-out: IZ
How it was run: (§1)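 Hole-plate assay on bioassay plates seeded with the test organism. Compounds at 4 mg/ml in 7:3 DMSO/H2O were loaded into wells and incubated overnight at 37 °C. Inhibition zone diameters were then measured.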

[2] = tested on: Escherichia coli; assay: Antibacterial activity against Escherichia coli X580 at 4 mg/ml by hole plate method; conditions: for zone of inhibition at 4000 µg/mL: read-out: IZ; how it was run: as §1
[3] = tested on: Escherichia coli; assay: Antibacterial activity against Escherichia coli X580 by serial dilution
How it was run: (§2)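 MIC estimated by serial dilution of compound, each dilution assayed by the hole-plate method (overnight, 37 °C). The end point is the dilution at which no inhibition zone is obtained.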

[4] = tested on: Staphylococcus aureus; assay: Antibacterial activity against Staphylococcus aureus NCTC 6571 at 4 mg/ml by hole plate method relative to cephalosporin C
How it was run: (§3)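 Hole-plate diffusion: compound solutions at 4 mg/ml (7:3 DMSO/H2O) were placed in wells and incubated overnight at 37 °C. Inhibition zone diameters were measured, and potency was expressed as zone size per mg/ml relative to standards prepared with cephalosporin C.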

[5] = tested on: Escherichia coli; assay: Antibacterial activity against Escherichia coli X580 at 4 mg/ml by hole plate method relative to cephalosporin C; how it was run: as §3
[6] = tested on: Staphylococcus aureus; assay: Antibacterial activity against Staphylococcus aureus NCTC 6571 by serial dilution; how it was run: as §2

C=CCNC(=O)C(C)(C)C(O)c1ccccc1/C=C/c1ccccc1 (centres undefined)
zone of inhibition at 4000 µg/mL [1]: 14 mm
zone of inhibition at 4000 µg/mL [2]: 20 mm
MIC [3]: 500 µg/mL (≈ 1490 µM)
Activity [4]: 0.06 millimeter/mg/ml
Activity [5]: 0.01 millimeter/mg/ml

C=CCNC(=O)C(C)(C)C1(O)CCCCC1
Activity [1]: inactive
Activity [2]: inactive

C=CCNC(=O)C(C)(C)C(O)CCCCCCC (centres undefined)
Activity [1]: inactive
zone of inhibition at 4000 µg/mL [2]: 22 mm
MIC [3]: 1000 µg/mL (≈ 3920 µM)
Activity [5]: 0.01 millimeter/mg/ml

C=CCNC(=O)C(C)(C)C(O)c1ccccc1 (racemic)
Activity [1]: inactive
Activity [2]: inactive

C=CCNC(=O)C(C)(C)C(O)Cc1ccccc1 (centres undefined)
Activity [1]: inactive
Activity [2]: inactive

C#CCNC(=O)C(C)(C)C(O)c1ccccc1 (centres undefined)
Activity [1]: inactive
zone of inhibition at 4000 µg/mL [2]: 15 mm
Activity [5]: 0.003 millimeter/mg/ml

CC(C)(C(N)=O)C(O)/C=C/c1ccccc1 (centres undefined)
Activity [1]: inactive
Activity [2]: inactive

CC(C)(C(=O)NCc1ccc(Br)cc1)C(O)c1ccccc1 (centres undefined)
Activity [1]: inactive
Activity [2]: inactive

C=CCNC(=O)C(C)(C)C(O)CCCCc1ccccc1 (racemic)
zone of inhibition at 4000 µg/mL [1]: 17 mm
MIC [6]: 4000 µg/mL (≈ 13800 µM)
zone of inhibition at 4000 µg/mL [2]: 23 mm
MIC [3]: 500 µg/mL (≈ 1730 µM)
Activity [4]: 0.08 millimeter/mg/ml
Activity [5]: 0.01 millimeter/mg/ml

C/C(=C/C=C/c1ccccc1)C(O)C(C)(C)C(N)=O (centres undefined)
zone of inhibition at 4000 µg/mL [1]: 14 mm
zone of inhibition at 4000 µg/mL [2]: 28 mm
MIC [3]: 1000 µg/mL (≈ 3860 µM)
Activity [4]: 0.05 millimeter/mg/ml
Activity [5]: 0.03 millimeter/mg/ml

CCCNC(=O)C(C)(C)C(O)c1ccccc1 (centres undefined)
Activity [1]: inactive
Activity [2]: inactive

CC(C)(C(=O)NCc1ccccc1)C(O)c1ccccc1 (centres undefined)
Activity [1]: inactive
zone of inhibition at 4000 µg/mL [2]: 17 mm
MIC [3]: 500 µg/mL (≈ 1760 µM)
Activity [5]: 0.005 millimeter/mg/ml

Source: ChEMBL document CHEMBL1155014, “On the antibiotic activity of oxazolomycin” (2008)
